Assay results pooled from the literature.
TYK2 JH2: Non-receptor tyrosine-protein kinase TYK2, JH2 (TYK2, Homo sapiens, UniProt P29597)
TYK2 JH1: Non-receptor tyrosine-protein kinase TYK2, JH1 (TYK2, Homo sapiens, UniProt P29597)
TYK2: Non-receptor tyrosine-protein kinase TYK2 (TYK2, Homo sapiens, UniProt P29597)

CN(C)c1ncnc(-c2ccc3nc(Nc4cc(CN5CCN(C(=O)CC(F)(F)F)CC5)ccn4)[nH]c3c2)c1Cl  remaining binding (TYK2 JH2; cell-free assay; competition with immobilised ligand; 1 µM): 77%
COc1ncc2cc3ccccc3nc2c1C#N  remaining binding (TYK2 JH2; cell-free assay; competition with immobilised ligand; 5 µM): 99%
Cc1c[nH]c2nccc(Oc3c(F)cc(Nc4cc(Cl)nc(N)n4)cc3F)c12  remaining binding (TYK2 JH2; cell-free assay; competition with immobilised ligand; 0.1 µM): 89%
COc1cnc(Nc2cccc(S(N)(=O)=O)c2)nc1N1CCN(c2ccccc2)CC1  remaining binding (TYK2 JH1; binding; competition with immobilised ligand; 1 µM): 53%
COc1cc(-c2cn(C3CCc4c(F)cccc4N(CC(F)(F)F)C3=O)nn2)ccc1-n1cnc(C)c1 (stereo not shown)  remaining binding (TYK2 JH2; cell-free assay; competition with immobilised ligand; 1 µM): 100%
COc1cnc(Nc2cccc(S(N)(=O)=O)c2)nc1N1CCN(c2ccccc2)C(=O)C1  remaining binding (TYK2 JH2; binding; competition with immobilised ligand; 1 µM): 13%
O=C(Nc1c[nH]nc1C(=O)NC1CCNCC1)c1cc(F)cc(F)c1  remaining binding (TYK2 JH2; binding; competition with immobilised ligand; 1 µM): 100%
CNC(=O)[C@@H]1CC[C@@H](n2c(-c3ccc4cnccc4c3)nc3ccc(C(=O)NCc4cccc(C(N)=O)c4)cc32)C1  remaining binding (TYK2 JH2; binding; competition with immobilised ligand; 1 µM): 100%
O=C(NCCCN1CCOCC1)c1ccc(Nc2ncc(Cl)c(-c3ccc(Cl)s3)n2)cc1  remaining binding (TYK2 JH1; binding; competition with immobilised ligand; 1 µM): 26%
CN(C)c1nccc(-c2cnn3ncccc23)n1  remaining binding (TYK2 JH1; cell-free assay; competition with immobilised ligand; 1 µM): 51%
O=C(c1ccc(Nc2ncc(Cl)c(-c3cc4ccccc4s3)n2)cc1)N1CCC(N2CCCC2)CC1  remaining binding (TYK2 JH2; binding; competition with immobilised ligand; 1 µM): 0.1%
C[C@@H]1CN(c2ccc3ncc(-c4ccc5[nH]nc(C6CC6)c5c4)n3n2)C[C@H](C)O1  remaining binding (TYK2; binding; competition with immobilised ligand; 50 nM): 88%
CN(C)c1ncc(F)c(-c2cnn3ncccc23)n1  remaining binding (TYK2; binding; 1 µM): 70%
Cc1noc([C@H]2C[C@@H](c3ccc(C(F)(F)F)cc3)CN(C(=O)N3CCS(=O)(=O)C3)C2)n1  remaining binding (TYK2 JH1; cell-free assay; competition with immobilised ligand; 1 µM): 100%
CN(CCCC(F)(F)F)c1nccc(-c2cnn3ncccc23)n1  remaining binding (TYK2 JH1; cell-free assay; competition with immobilised ligand; 1 µM): 100%
C[C@H](NC(=O)c1cnc2n1[C@](C)(Cc1ccc(C#N)cc1)C(=O)N2c1cc(Cl)c(F)c(Cl)c1)C(=O)NC1(c2ccccn2)CC1  remaining binding (TYK2 JH2; cell-free assay; competition with immobilised ligand; 1 µM): 100%
CCN1CCN(Cc2ccc(C(=O)Nc3ccc(C)c(Oc4ccc5c(c4)CC(=O)N5)c3)cc2C(F)(F)F)CC1  remaining binding (TYK2 JH2; binding; competition with immobilised ligand; 1 µM): 100%
O=C(c1ccc(Nc2ncc(Cl)c(-c3ccc(Cl)s3)n2)cc1)N1CCC(N2CCCC2)CC1  remaining binding (TYK2 JH1; binding; competition with immobilised ligand; 1 µM): 25%
c1cncc(-c2cccc(Nc3nccc(NC4CCCCC4)n3)c2)c1  remaining binding (TYK2 JH1; binding; competition with immobilised ligand; 10 µM): 0.2%
Cc1cnc(Nc2ccc(C(=O)N3CCC(N4CCCC4)CC3)cc2)nc1-c1cc2ccccc2s1  remaining binding (TYK2 JH2; binding; competition with immobilised ligand; 1 µM): 0%
N[C@H]1CCN(c2nccc(-c3cnn4ncccc34)n2)C1  remaining binding (TYK2; binding; 1 µM): 78%
O=C(NCCCN1CCOCC1)c1ccc(Nc2nccc(-c3cc4ccccc4s3)n2)cc1  remaining binding (TYK2 JH2; binding; competition with immobilised ligand; 1 µM): 0%
O=C(NCC1CCOCC1)c1n[nH]cc1NC(=O)c1c(F)cccc1F  remaining binding (TYK2 JH1; binding; competition with immobilised ligand; 1 µM): 91%
CCc1ccccc1C(=O)Nc1n[nH]c2c(C)c(F)c(C3C(C#N)=C(C)N(C)C(C)=C3C#N)cc12  remaining binding (TYK2 JH1; cell-free assay; competition with immobilised ligand; 1 µM): 100%
FC(F)(F)Oc1cccc(-c2cnc3ccc(-c4ccncc4)nn23)c1  remaining binding (TYK2 JH1; binding; competition with immobilised ligand; 5 µM): 53%
CC1CCCN1c1nccc(-c2cnn3ncccc23)n1 (stereo not shown)  remaining binding (TYK2 JH1; cell-free assay; competition with immobilised ligand; 1 µM): 100%
COc1ccc2c(c1)O[C@H](c1ccc(OC)c(OC)c1)C[C@@H]2NC(=O)C1(c2ccc3c(c2)OC(F)(F)O3)CC1  remaining binding (TYK2 JH2; cell-free assay; competition with immobilised ligand; 1 µM): 100%
CN(C)c1nccc(-c2cnc3ncccn23)n1  remaining binding (TYK2; binding; 1 µM): 82%
CN1CCN(c2ccc(Nc3nccc(-c4ccccc4)n3)cc2C(F)(F)F)CC1  remaining binding (TYK2; binding; 10 µM): 0%
Nc1ncc2c(n1)-c1c([nH]c3ccc(C#CC4CC4)cc13)CCCC2  remaining binding (TYK2 JH2; binding; competition with immobilised ligand; 1 µM): 73%
F[C@@H]1CCN(c2nccc(-c3cnn4ncccc34)n2)C1  remaining binding (TYK2; binding; 1 µM): 100%
O=C(c1ccc(Nc2nccc(-c3cc4ccccc4s3)n2)cc1)N1CCC(N2CCCC2)CC1  remaining binding (TYK2 JH2; binding; competition with immobilised ligand; 1 µM): 0.1%
CC(=O)c1c(NS(C)(=O)=O)c2cc(-c3ccc(Cl)cc3)c(-c3ccc(Cl)cc3Cl)nc2n(C)c1=O  remaining binding (TYK2 JH2; cell-free assay; competition with immobilised ligand; 1 µM): 89%
COc1ccnn2ncc(-c3ccnc(N(C)C)n3)c12  remaining binding (TYK2; binding; 1 µM): 68%
